Results from different studies.
Lines come from different studies, so protocols differ.
Neuronal acetylcholine receptor; alpha3/beta2: Neuronal acetylcholine receptor; alpha3/beta2 (Rattus norvegicus, UniProt P04757+P12390)
AKR1C2: Aldo-keto reductase family 1 member C2 (AKR1C2, Homo sapiens, UniProt P52895)

`COc1ccc2[nH]c3c(c2c1)CCN(C)CC3` has an IC50 of 28.3 µM (Neuronal acetylcholine receptor; alpha3/beta2; ion current; antagonist; two-electrode voltage clamp; oocytes).
The IC50 of `O=C(O)C(F)F` is reported as > 50 µM (AKR1C2; enzyme activity; inhibitor; fluorescence).
`COc1ccc2c3c([nH]c2c1)CCN(C)CC3` has an IC50 of 27.6 µM (Neuronal acetylcholine receptor; alpha3/beta2; ion current; antagonist; two-electrode voltage clamp; oocytes).
The IC50 of `CC[C@H](C)[C@H](NC(C)=O)C(=O)N[C@@H](CCC(=O)O)C(=O)N[C@H](C(=O)N[C@H](C=O)CC(=O)O)[C@@H](C)O` is reported as 0.162 µM (Caspase-4 (Casp4, Mus musculus, UniProt P70343); enzyme activity; inhibitor).
The IC50 of `COC(=O)c1cc(N(C)C(=O)c2ccn3ncc(-c4ccc(C(=O)O)cc4)c3c2)ccc1Cl` is reported as > 30 µM (Vascular endothelial growth factor receptor 1 (FLT1, Homo sapiens, UniProt P17948); enzyme activity; inhibitor).
`O=C(NC[C@H]1C[C@@H]2CCN1C[C@@H]2CN1C[C@@H]2C[C@H](C1)c1cccc(=O)n1C2)c1ccc2c(c1)OCO2` has an IC50 of 13.7 µM (Atypical kinase COQ8A, mitochondrial (COQ8A, Homo sapiens, UniProt Q8NI60); ligand displacement; TR-FRET).
`O=C(O)C(F)(OC(F)(F)C(F)(F)C(F)(F)F)C(F)(F)F` (centres unmarked) gave an IC50 of 13.8 µM (AKR1C2; enzyme activity; inhibitor; fluorescence).
The IC50 of `CNC(=O)c1ccc(-c2cnn3ccc(C(=O)N(C)c4ccc(Cl)c(C(=O)OC)c4)cc23)cc1` is reported as > 30 µM (Serine/threonine-protein kinase Nek11 (NEK11, Homo sapiens, UniProt Q8NG66); enzyme activity; inhibitor).
